Laboratory results reported in ChEMBL document CHEMBL1147088, “Small molecule obatoclax (GX15-070) antagonizes MCL-1 and overcomes MCL-1-mediated resistance to apoptosis” (Proc Natl Acad Sci U S A, 2007).
Calls of active or inactive are those of the source. No cut-off for these calls is given here.

Legend:
[1] = test system: KB; experiment: Cytotoxicity against BCL2 overexpressing human KB cells transfected with luciferase siRNA assessed as propidium iodide uptake at 0.5 uM after 72 hrs by flow cytometry; assay type: functional
[2] = test system: KB; experiment: Cytotoxicity in human siRNA-mediated-MCL1-kncok down KB cells overexpressing BCL2 at 0.5 uM; assay type: functional, cell-based
[3] = test system: KB; experiment: Cytotoxicity in human KB cells overexpressing BCL2 at 0.1 uM; assay type: functional, cell-based
[4] = test system: KB; experiment: Cytotoxicity in human KB cells overexpressing BCL2 at 0.5 uM; assay type: functional, cell-based
[5] = test system: Eu-Myc; experiment: Induction of apoptosis in mouse Eu-Myc cells overexpressing BCL2 assessed as inhibition of colony formation at 1 uM; assay type: functional, cell-based
[6] = test system: KB; experiment: Cytotoxicity against BCL2 overexpressing human KB cells transfected with MCL1 siRNA assessed as annexin 5 reactivity at 0.5 uM after 72 hrs by flow cytometry; assay type: functional
[7] = test system: KB; experiment: Cytotoxicity against BCL2 overexpressing human KB cells transfected with luciferase siRNA assessed as annexin 5 uptake at 0.5 uM after 72 hrs by flow cytometry; assay type: functional
[8] = test system: KB; experiment: Cytotoxicity against BCL2 overexpressing human KB cells transfected with MCL1 siRNA assessed as propidium iodide uptake at 0.5 uM after 72 hrs by flow cytometry; assay type: functional
[9] = test system: Eu-Myc; experiment: Induction of apoptosis in mouse Eu-Myc cells overexpressing MCL1 assessed as inhibition of colony formation at 1 uM; assay type: functional, cell-based
[10] = test system: Eu-Myc; experiment: Induction of apoptosis in mouse Eu-Myc cells overexpressing A1 assessed as inhibition of colony formation at 1 uM; assay type: functional, cell-based
[11] = Cytotoxicity against mouse B16-F1 cells transfected with luciferase siRNA assessed as assessed as annexin 5 uptake at 100 nM after 24 hrs by flow cytometry; assay type: functional
[12] = Cytotoxicity against mouse B16-F1 cells transfected with MCL1 siRNA assessed as assessed as annexin 5 uptake at 100 nM after 24 hrs by flow cytometry; assay type: functional
[13] = test system: Saccharomyces cerevisiae; experiment: Antagonism of BCL pathway-mediated inhibition of Saccharomyces cerevisiae W301 in absence of BAX/BAK; assay type: functional, organism-based
Procedure, shortened: (§1)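 W301 yeast transformed with the indicated vectors; cultures in synthetic complete medium with 2% raffinose and 2% galactose, seeded at 0.01 OD units, compound or vehicle added (0.67% DMSO final). Cell density read after 48 h shaking at 30°C.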

[14] = test system: SW480; experiment: Antitumor activity in CB17 SCID mouse bearing human SW480 cells xenografts at 2 mg/kg, ip administered once in 3 days for 5 times after 14 days; assay type: functional; conditions: route intraperitoneal
Procedure, shortened: (§2)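 Female mice, 6–8 weeks (BALB/c for 4T1; CB17 SCID for C33A, PC3, SW480), given s.c. flank cells in PBS. Dosing i.p. once every 3 days ×5, starting day 7 (SW480), 14 (C33A) or 8 (PC3, 4T1). Tumor size measured thrice weekly, volume = length × width²/2, 8 animals/cohort; T/C (mean tumor size change treated ÷ control) at 14 days after first dose.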

[15] = test system: SK-MEL-5; experiment: Reduction in MCL1-BAK interaction in mitochondria of human SKMel5 cells at 1 uM after 5 hrs by immunoprecipitation; assay type: functional, cell-based
[16] = test system: SK-MEL-5; experiment: Inhibition of MCL1-BAK interaction in mitochondria of human SKMel5 cells at 10 nM; assay type: functional, cell-based
[17] = test system: Mus musculus; experiment: Toxicity in CB17 SCID mouse bearing human C33A cells xenografts assessed as weight change at 2 mg/kg, ip administered once in 3 days for 5 times after 14 days; assay type: organism-based, C-33-A; parameters: dose 2 mg/kg, route intraperitoneal; conditions: in vivo, 336 h
Procedure, shortened: (§3)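 Tumor-bearing mice as in the xenograft study (BALB/c with 4T1; CB17 SCID with C33A, PC3, SW480), 8 per cohort, dosed i.p. once every 3 days ×5. Body weight measured three times weekly; animal deaths and weight change recorded 14 days after first injection.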

[18] = test system: C-33-A; experiment: Antitumor activity in CB17 SCID mouse bearing human C33A cells xenografts at 2 mg/kg, ip administered once in 3 days for 5 times after 14 days; assay type: functional; conditions: route intraperitoneal; procedure, shortened: as §2
[19] = target: Induced myeloid leukemia cell differentiation protein Mcl-1 (Homo sapiens, UniProt Q07820); experiment: Inhibition of BH3 peptide binding to human recombinant MCL1 by fluorescence polarization assay
[20] = test system: SK-MEL-5; experiment: Disruption of BCL2-BIM interaction in mitochondria of human SKMel5 cells 5 hrs by immunoprecipitation; assay type: functional, cell-based
[21] = test system: B16-F1; experiment: Reversal of MCL1 mediated resistance to bortezomib in mouse B16-F1 cells assessed as cell death; assay type: functional, cell-based
[22] = test system: KB; experiment: Reversal of MCL1 mediated resistance to ABT-737 in BCL2 overexpressing human KB cells assessed as cell death; assay type: functional, cell-based
[23] = target: T1, Bcl-2-like protein 10 (Homo sapiens, UniProt Q9HD36); experiment: Inhibition of BH3 peptide binding to human recombinant BCL-b by fluorescence polarization assay
T1 sequence (Q9HD36 whole entry): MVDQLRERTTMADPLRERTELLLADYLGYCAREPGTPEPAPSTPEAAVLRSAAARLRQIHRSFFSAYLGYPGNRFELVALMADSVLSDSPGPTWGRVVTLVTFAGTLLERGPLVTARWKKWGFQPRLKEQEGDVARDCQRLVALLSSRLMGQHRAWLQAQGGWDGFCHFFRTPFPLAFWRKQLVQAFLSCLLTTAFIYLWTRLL

[24] = test system: Eu-Myc; experiment: Induction of apoptosis in mouse Eu-Myc cells overexpressing BCL2 assessed as inhibition of cell survivability at 1 uM; assay type: functional, cell-based
[25] = target: T2, Bcl-2-related protein A1 (Homo sapiens, UniProt Q16548); experiment: Inhibition of BH3 peptide binding to human recombinant A1 by fluorescence polarization assay
T2 sequence (Q16548 whole entry): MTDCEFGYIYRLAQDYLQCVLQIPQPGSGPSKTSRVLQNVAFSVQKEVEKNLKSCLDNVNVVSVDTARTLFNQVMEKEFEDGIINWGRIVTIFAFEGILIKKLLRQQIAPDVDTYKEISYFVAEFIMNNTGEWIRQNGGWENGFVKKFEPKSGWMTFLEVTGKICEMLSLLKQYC

[26] = test system: Eu-Myc; experiment: Induction of apoptosis in mouse Eu-Myc cells overexpressing A1 assessed as inhibition of cell survivability at 1 uM; assay type: functional, cell-based
[27] = target: T3, Bcl-2-like protein 2 (Homo sapiens, UniProt Q92843); experiment: Inhibition of BH3 peptide binding to human recombinant BCL-w by fluorescence polarization assay
T3 sequence (Q92843 whole entry): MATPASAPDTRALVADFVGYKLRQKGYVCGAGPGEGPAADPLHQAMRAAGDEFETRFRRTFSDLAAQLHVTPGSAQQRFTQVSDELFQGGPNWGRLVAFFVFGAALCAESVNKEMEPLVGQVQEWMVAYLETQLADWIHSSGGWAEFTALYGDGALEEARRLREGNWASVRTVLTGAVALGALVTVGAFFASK

[28] = test system: Mus musculus; experiment: Toxicity in BALB/c mouse bearing mouse 4T1 cells xenografts assessed as survivability at 2 mg/kg, ip administered once in 3 days for 5 times after 14 days; assay type: organism-based; parameters: dose 2 mg/kg, route intraperitoneal; conditions: in vivo, 336 h; procedure, shortened: as §3
[29] = test system: Epithelial cell; experiment: […] in Bax and Bak double knock out E1A/p53DN-transformed mouse kidney epithelial cells assessed as caspase-3 activation at 2.0 uM; assay type: functional, cell-based
[30] = test system: Mus musculus; experiment: Toxicity in CB17 SCID mouse bearing human PC3 cells xenografts assessed as survivability at 2 mg/kg, ip administered once in 3 days for 5 times after 14 days; assay type: organism-based, PC-3; parameters: dose 2 mg/kg, route intraperitoneal; conditions: in vivo, 336 h; procedure, shortened: as §3
[31] = test system: Eu-Myc; experiment: Induction of apoptosis in mouse Eu-Myc cells overexpressing MCL1 assessed as inhibition of cell survivability at 1 uM; assay type: functional, cell-based
[32] = test system: Mus musculus; experiment: Toxicity in CB17 SCID mouse bearing human C33A cells xenografts assessed as survivability at 2 mg/kg, ip administered once in 3 days for 5 times after 14 days; assay type: organism-based, C-33-A; parameters: dose 2 mg/kg, route intraperitoneal; conditions: in vivo, 336 h; procedure, shortened: as §3
[33] = test system: PC-3; experiment: Antitumor activity in CB17 SCID mouse bearing human PC3 cells xenografts at 2 mg/kg, ip administered once in 3 days for 5 times after 14 days; assay type: functional; conditions: route intraperitoneal; procedure, shortened: as §2
[34] = test system: E1A/p53DN; experiment: Increase in inhibition of MCL1 +/+ in mouse Bim transformed E1A/p53DN cells; assay type: functional, cell-based
[35] = test system: Mus musculus; experiment: Toxicity in CB17 SCID mouse bearing human SW480 cells xenografts assessed as survivability at 2 mg/kg, ip administered once in 3 days for 5 times after 14 days; assay type: organism-based; parameters: dose 2 mg/kg, route intraperitoneal; conditions: in vivo, 336 h; procedure, shortened: as §3
[36] = test system: Mus musculus; experiment: Toxicity in CB17 SCID mouse bearing human PC3 cells xenografts assessed as weight change at 2 mg/kg, ip administered once in 3 days for 5 times after 14 days; assay type: organism-based, PC-3; parameters: dose 2 mg/kg, route intraperitoneal; conditions: in vivo, 336 h; procedure, shortened: as §3
[37] = test system: Mus musculus; experiment: Toxicity in CB17 SCID mouse bearing human SW480 cells xenografts assessed as weight change at 2 mg/kg, ip administered once in 3 days for 5 times after 14 days; assay type: organism-based; parameters: dose 2 mg/kg, route intraperitoneal; conditions: in vivo, 336 h; procedure, shortened: as §3
[38] = test system: 4T1; experiment: Antitumor activity in BALB/c mouse bearing mouse 4T1 cells xenografts at 2 mg/kg, ip administered once in 3 days for 5 times after 14 days; assay type: functional; conditions: route intraperitoneal; procedure, shortened: as §2
[39] = test system: KB; experiment: Release of cytochrome c in mitochondria of human KB cells at 2 uM; assay type: functional, cell-based
Procedure, shortened: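 Mitochondria isolated from KB cells were incubated 30 min at 37°C with DMSO or compound, then reisolated. Mitochondrial pellet and post-mitochondrial supernatant were analysed by SDS/PAGE and cytochrome c immunoblot, with actin and a control protein as loading controls.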

[40] = test system: E1A/p53DN; experiment: Increase in inhibition of MCL1 -/- in mouse Bim transformed E1A/p53DN cells; assay type: functional, cell-based
[41] = test system: Saccharomyces cerevisiae; experiment: Antagonism of BAX/BAK dependent BCL pathway-mediated inhibition of Saccharomyces cerevisiae W301; assay type: functional, organism-based; procedure, shortened: as §1
[42] = test system: Mus musculus; experiment: Toxicity in BALB/c mouse bearing mouse 4T1 cells xenografts assessed as weight change at 2 mg/kg, ip administered once in 3 days for 5 times after 14 days; assay type: organism-based; parameters: dose 2 mg/kg, route intraperitoneal; conditions: in vivo, 336 h; procedure, shortened: as §3

Chain of Induced myeloid leukemia cell differentiation protein Mcl-1 (Q07820 whole entry): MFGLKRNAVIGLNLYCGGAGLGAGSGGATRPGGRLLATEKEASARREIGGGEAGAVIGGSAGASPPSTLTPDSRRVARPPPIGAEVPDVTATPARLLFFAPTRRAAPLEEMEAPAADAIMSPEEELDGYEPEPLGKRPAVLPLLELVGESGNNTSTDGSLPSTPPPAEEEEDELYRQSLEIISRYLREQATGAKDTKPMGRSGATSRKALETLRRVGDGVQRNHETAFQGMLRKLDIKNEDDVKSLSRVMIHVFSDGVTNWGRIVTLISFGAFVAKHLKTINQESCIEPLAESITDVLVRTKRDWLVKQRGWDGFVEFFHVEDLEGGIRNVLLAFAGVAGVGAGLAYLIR

CN(C)CC[C@H](CSc1ccccc1)Nc1ccc(S(=O)(=O)NC(=O)c2ccc(N3CCN(Cc4ccccc4-c4ccc(Cl)cc4)CC3)cc2)cc1[N+](=O)[O-] [ABT 737]
Activity [1]: 9% | Activity [2]: Active | Activity [3]: inactive | Activity [4]: inactive | Activity [5]: Active | Activity [6]: 58% | Activity [7]: 8% | Activity [8]: 72% | Activity [9]: inactive | Activity [10]: inactive

CC(C)C[C@H](NC(=O)[C@H](Cc1ccccc1)NC(=O)c1cnccn1)B(O)O [BORTEZOMIB]
Activity [11]: 14% | Activity [12]: 42%

COC1=CC(c2cc3ccccc3[nH]2)=N/C1=C\c1[nH]c(C)cc1C [OBATOCLAX]
Activity [13]: inactive | Activity [14]: 35% | Activity [15]: Active | Activity [16]: Active | Activity [17]: 7% | Activity [18]: 11% | Ki [19]: 1000 nM | Activity [20]: Active | Activity [21]: Active | Activity [5]: Active | Activity [22]: Active | Ki [23]: 1000 nM | Activity [24]: Active | Ki [25]: 1000 nM | Activity [26]: Active | Ki [27]: 1000 nM | Activity [28]: Non-toxic | Activity [9]: Active | Activity [29]: Active | Activity [30]: Non-toxic | Activity [31]: Active | Activity [32]: Non-toxic | Activity [33]: 28% | Activity [34]: Active | Activity [35]: Non-toxic | Activity [36]: 10% | Activity [37]: 3% | Activity [38]: 42% | Activity [39]: inactive | Activity [10]: Active | Activity [40]: Active | Activity [41]: Active | Activity [42]: 1%
